Here are results for 75 variants from the RNAGym collection of RNA variant scans (doi:10.1126/science.aae0568).

Fewer inactive variants are shown than the library holds. Bounds are passed on as bounds.

The chains are these.
B1: tRNA (parent)
chain: GUUCCGUUGGCGUAAUGGUAACGCGUCUCCCUCCUAAGGAGAAGACUGCGGGUUCGAGUCCCGUACGGAACG

The variants in this series derive from B1. In words: yeast fitness relative to wild type (ratio to wild type); higher = fitter; tRNA-Arg(CCU), competitive growth, 37 C, YPD. The method in brief:
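Gene amplicons from the start population and from each of six end populations were read by 100-nucleotide paired-end sequencing. Those end populations came from pooled Saccharomyces cerevisiae strains carrying tRNA-Arg(CCU) gene variants at the native locus, competed in YPD at 37°C for 24 hours. Fitness relative to wild type was worked out from changes in genotype frequencies. Genotypes needed ≥ 100 starting reads, and estimates < 0.5 were set to 0.5.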
With GUUCCGUUGGCGUAAUGGUAACGCGUCUCCCUCCUAAGGAGAAGAAUGCGGGUUCGAGUCCCGCACGGAACG, the yeast fitness worked out at 0.986. For GUUCCGUUGGCGUAAUGGUAACGCGUCUCCCUCCUAAGGAGAAGAAUGCGGGUUCGAGUCCCGUACGCAACG the value was 0.78. For GUUCCGUUGGCGUAAUGGUAACGCGUCUCCCUCCUAAGGAGAAGAAUGCGGGUUCGAGUCCCGUACGUAACG the value was 0.824. Take GUUCCGUUGGCGUAAUGGUAACGCGUCUCCCUCCUAAGGAGAAGAGUGUGGGUUCGAGUCCCGUACUGAACG: the yeast fitness was determined as 0.671. GUUCCGUUGGCGUAAUGGUAACGCGUCUCCCUCCUAAGGAGAAGUCUGCGGGUAGGAGUCCCGUACGGAACG: the yeast fitness is no more than 0.5. For GUUCCGUUGGCGUAAUGGUAACGCGUCUCCCUCCUAAGGAGAAGUCUGCGGGGUCGAGUCCCGUACGGAACG the value was no more than 0.5; for GUUCCGUUGGCGUAAUGGUAACGCGUCUCCCUCCUAAGGAGAAGUCUGCGGGAUCGAGUCCCGUACGGAACG, 0.723. On to GUUCCGUUGGCGUAAUGGUAACGCGUCUCCCUCCUAAGGAGAAGAAUGCGGGUUCGAGUGCUGUACGGCACG, for which the yeast fitness is no more than 0.5.

As for GUUCCGUUGGCGUAAUGGUAACGCGUCUCCCUCCUAAGGAGAAGAAUGCGGGUUCGAGUCCCUUACGGAACG, the yeast fitness was determined as 0.764.

As to GUUCCGUUGGCGUAAUGGUAACGCGUCUCCCUCCUAAGGAGAAGAAUGCGGGUUCGAGUCCCAUACGGAACG, the yeast fitness was 0.949.

Take GUUCCGUUGGCGUAAUGGUAACGCGUCUCCCUCCUAAGGAGAAGAAUGCGGGUUCGAGUCCCGUACGGACCG: the yeast fitness came to 1.02. The same measure for GUUCCGUUGGCGUAAUGGUAACGCGUCUCCCUCCUAAGGAGAAGAAUGCGGCUUCGAGUCCCAUUCGGAACG: no more than 0.5; for GUUCCGUUGGCGUAAUGGUAACGCGUCUCCCUCCUAAGGAGAAGAAUGCGGGUUCGAGUCGCGUACGGAACG: 0.637. The same measure for GUUCCGUUGGCGUAAUGGUAACGCGUCUCCCUCCUAAGGAGAAGAAUGCGGGUUCGAGUCACGUACGGAACG: 0.758. As for GUUCCGUUGGCGUAAUGGUAACGCGUCUCCCUCCUAAGGAGAAGAAUGCGGGUUAGAGUCCCAUACGGAACG, the yeast fitness is 0.575.

In the case of GUUCCGUUGGCGUAAUGGUAACGCGUCUCCCUCCUAAGGAGAAGUCUGCGGGUUCGAGUCCCGUACUGGACG, the yeast fitness turned out to be 0.536. For GUUCCGUUGGCGUAAUGGUAACGCGUCUCCCUCCUAAGGAGAAGAAUGCGGGUGCGAGUCCCGUACGGAACG the value was 0.544; for GUUCCGUUGGCGUAAUGGUAACGCGUCUCCCUCCUAAGGAGAAGAGUGUGGGUUCGAGUCCCGUACGCAACG, 0.653; for GUUCCGUUGGCGUAAUGGUAACGCGUCUCCCUCCUAAGGAGAAGAAUGCGGGUUCGUGUCCCGUACGGAACG, 0.792. For GUUCCGUUGGCGUAAUGGUAACGCGUCUCCCUCCUAAGGAGAAGAAUGCGGGUUCGCGUCCCGUACGGAACG the value was 0.57; for GUUCCGUUGGCGUAAUGGUAACGCGUCUCCCUCCUAAGGAGAAGAAUGCGGGUUCGGGUCCCGUACGGAACG, 0.964; for GUUCCGUUGGCGUAAUGGUAACGCGUCUCCCUCCUAAGGAGAAGAAUGCGGAUUCGACUCCCGUACGGAACG, 0.742. On to GUUCCGUUGGCGUAAUGGUAACGCGUCUCCCUCCUAAGGAGAAGAAUGCGGGUUAGAGUCCCGUACGGAACG, for which the yeast fitness stood at 0.562. The same measure for GUUCCGUUGGCGUAAUGGUAACGCGUCUCCCUCCUAAGGAGAAGAAUGCGGGUUUGAGUCCCGUACGGAACG: 0.758; for GUUCCGUUGGCGUAAUGGUAACGCGUCUCCCUCCUAAGGAGAAGAAUGCGGGUUCGUGUCCCGUACGCAACG: 0.543.

With GUUCCGUUGGCGUAAUGGUAACGCGUCUCCCUCCUAAGGAGAAGAAUGCGGGUUCGAGUCUCGUACGGACCG, the yeast fitness is 0.861. For GUUCCGUUGGCGUAAUGGUAACGCGUCUCCCUCCUAAGGAGAAGAAUGCGGGUUCGACUCCCGUAUGGAACG the value was 0.998. The same measure for GUUCCGUUGGCGUAAUGGUAACGCGUCUCCCUCCUAAGGAGAAGAAUGCGGGUUCGAGUCCCCUACAGAACG: 0.614; for GUUCCGUUGGCGUAAUGGUAACGCGUCUCCCUCCUAAGGAGAAGAAUGCGGGUUCGAGUCGCGUACGGAUCG: 0.525; for GUUCCGUUGGCGUAAUGGUAACGCGUCUCCCUCCUAAGGAGAAGAGUGCGGGUUCGAGUCCCGUCCAGAACG: 0.732. For GUUCCGUUGGCGUAAUGGUAACGCGUCUCCCUCCUAAGGAGAAGAGUGAGGGUUCGAGUCCCGUACGGUACG the value was 0.549; for GUUCCGUUGGCGUAAUGGUAACGCGUCUCCCUCCUAAGGAGAAGAAUGCGGGUUCGACCCCCGUACGGAACG, 0.545; for GUUCCGUUGGCGUAAUGGUAACGCGUCUCCCUCCUAAGGAGAAGAAUGCGGGUUCGAGUCGCGUACGGGACG, 0.551. As to GUUCCGUUGGCGUAAUGGUAACGCGUCUCCCUCCUAAGGAGAAGAAUGCGGGUUCGAGUCGCGUACGGCACG, the yeast fitness was determined as 0.501. The same measure for GUUCCGUUGGCGUAAUGGUAACGCGUCUCCCUCCUAAGGAGAAGAGUGUGGGUUCGAGUCCCGUACGGUACG: 1.04; for GUUCCGUUGGCGUAAUGGUAACGCGUCUCCCUCCUAAGGAGAAGUCUGCGGGUUCGAGUCCCCUGCGGAACG: 0.647.

Regarding GUUCCGUUGGCGUAAUGGUAACGCGUCUCCCUCCUAAGGAGAAGUCUGCGGGUUCGAGUCCCCUUCGGAACG, the yeast fitness is 0.727. Take GUUCCGUUGGCGUAAUGGUAACGCGUCUCCCUCCUAAGGAGAAGAAUGCGGGUUCGAUUCCCGUACGGAACG: the yeast fitness came out at 0.907. For GUUCCGUUGGCGUAAUGGUAACGCGUCUCCCUCCUAAGGAGAAGAAUGCGGGUUGGAGUCCCGUACUGAACG the value was 0.699; for GUUCCGUUGGCGUAAUGGUAACGCGUCUCCCUCCUAAGGAGAAGAGUGCGGGUUCGAGUCCCGUACGGAUCG, 0.976. For GUUCCGUUGGCGUAAUGGUAACGCGUCUCCCUCCUAAGGAGAAGAGUGCGGGUUCGAGUCCCGUACGGACCG the value was 0.923; for GUUCCGUUGGCGUAAUGGUAACGCGUCUCCCUCCUAAGGAGAAGAGUGCGGGUUCGAGUCCCGUACGGAGCG, 1.03.

As for GUUCCGUUGGCGUAAUGGUAACGCGUCUCCCUCCUAAGGAGAAGAAUGCGGGUUCGAGUCCCGUACGCGACG, the yeast fitness was no more than 0.5. The same measure for GUUCCGUUGGCGUAAUGGUAACGCGUCUCCCUCCUAAGGAGAAGAGUGCGGGUUCGCGUCCCGUACGGCACG: no more than 0.5; for GUUCCGUUGGCGUAAUGGUAACGCGUCUCCCUCCUAAGGAGAAGAAUGCGGGUUCGAGUGCCGUACGGAACG: 0.684. With GUUCCGUUGGCGUAAUGGUAACGCGUCUCCCUCCUAAGGAGAAGAAUGCGGGUUCGAGUCCAGUACGGAACG, the yeast fitness was determined as 0.805. The same measure for GUUCCGUUGGCGUAAUGGUAACGCGUCUCCCUCCUAAGGAGAAGAAUGCAGGUUCGAGUGCCCUACGGAACG: no more than 0.5.

Consider GUUCCGUUGGCGUAAUGGUAACGCGUCUCCCUCCUAAGGAGAAGAAUGAGGGUUCGAGUCCCGUACGGAACG, for which the yeast fitness turned out to be 0.601. For GUUCCGUUGGCGUAAUGGUAACGCGUCUCCCUCCUAAGGAGAAGAAUGCGGGUUCGAGUCCCGUACGGAACG the value was 0.999; for GUUCCGUUGGCGUAAUGGUAACGCGUCUCCCUCCUAAGGAGAAGAGUGCGGGUUCGAGUCCCGUACGGAACG, 0.99.

With GUUCCGUUGGCGUAAUGGUAACGCGUCUCCCUCCUAAGGAGAAGAGUGCGGGUUCGAGUGCCGUACGGAACG, the yeast fitness was determined as 0.715. For GUUCCGUUGGCGUAAUGGUAACGCGUCUCCCUCCUAAGGAGAAGAAUGCGGGUUCGGGUCUCGUACGGAACG the value was 0.704; for GUUCCGUUGGCGUAAUGGUAACGCGUCUCCCUCCUAAGGAGAAGAAUGCGGGUUCCAGUCCCGUACGGAACG, 0.642. With GUUCCGUUGGCGUAAUGGUAACGCGUCUCCCUCCUAAGGAGAAGAAUGCGGGUUCAAGUCCCGUACGGAACG, the yeast fitness worked out at 1.01.

Consider GUUCCGUUGGCGUAAUGGUAACGCGUCUCCCUCCUAAGGAGAAGUCUGCGGGUACGAGUCCCGUACGGAACG, for which the yeast fitness came to 0.702. For GUUCCGUUGGCGUAAUGGUAACGCGUCUCCCUCCUAAGGAGAAGAGUGCGGGUUCGUGUCCCGUAUGGAACG the value was 0.608; for GUUCCGUUGGCGUAAUGGUAACGCGUCUCCCUCCUAAGGAGAAGAAUGCGGGUUGGAGUCCCGUAUGGCACG, no more than 0.5. For the variant GUUCCGUUGGCGUAAUGGUAACGCGUCUCCCUCCUAAGGAGAAGAAUGUGGGUUCGAGUCCCCUACGGAACG, the yeast fitness came to 0.694. As for GUUCCGUUGGCGUAAUGGUAACGCGUCUCCCUCCUAAGGAGAAGAAUGCGGGUUCAAGUCCCGUACGGAGCG, the yeast fitness was 1.01. The same measure for GUUCCGUUGGCGUAAUGGUAACGCGUCUCCCUCCUAAGGAGAAGAAUGCGGGUUCUGGUCCCGUACGGAACG: 0.665.

On to GUUCCGUUGGCGUAAUGGUAACGCGUCUCCCUCCUAAGGAGAAGAAUGCGGGCUCGAGUCCCGUACGGAACG, for which the yeast fitness amounted to 0.865. For GUUCCGUUGGCGUAAUGGUAACGCGUCUCCCUCCUAAGGAGAAGAGUGCGGGUUUGCGUCGCGUACGGAACG the value was no more than 0.5; for GUUCCGUUGGCGUAAUGGUAACGCGUCUCCCUCCUAAGGAGAAGAAUGCGGGUUCGAUUCCCGUACGAAACG, 0.932. The same measure for GUUCCGUUGGCGUAAUGGUAACGCGUCUCCCUCCUAAGGAGAAGAAUGCGGAUUCGAGUCCCCUACGGAACG: 0.555.

With GUUCCGUUGGCGUAAUGGUAACGCGUCUCCCUCCUAAGGAGAAGUCUGCGGGUCCGAGUCCCGUAGCGAACG, the yeast fitness is no more than 0.5. On to GUUCCGUUGGCGUAAUGGUAACGCGUCUCCCUCCUAAGGAGAAGAAUGCGGGUUCGAGUCCCGUACGGUACG, for which the yeast fitness was determined as 1.1. Turning to GUUCCGUUGGCGUAAUGGUAACGCGUCUCCCUCCUAAGGAGAAGAAUGCGGGUUCGAGUCCCGUACGGGACG, the yeast fitness is 0.932.

In the case of GUUCCGUUGGCGUAAUGGUAACGCGUCUCCCUCCUAAGGAGAAGAAUGCGGGUUCGAGUCCCGUACGGCACG, the yeast fitness came to 0.839. The same measure for GUUCCGUUGGCGUAAUGGUAACGCGUCUCCCUCCUAAGGAGAAGUCUGCGGGUUCGAGUCCCGGACGGAACG: 0.721; for GUUCCGUUGGCGUAAUGGUAACGCGUCUCCCUCCUAAGGAGAAGAGUGAGGGUUCGAGUCCCGUACGGAACG: 0.7; for GUUCCGUUGGCGUAAUGGUAACGCGUCUCCCUCCUAAGGAGAAGAGUGGGGGUUCGAGUCCCGUACGGAACG: 0.966. For GUUCCGUUGGCGUAAUGGUAACGCGUCUCCCUCCUAAGGAGAAGAGUGUGGGUUCGAGUCCCGUACGGAACG the value was 0.981. For GUUCCGUUGGCGUAAUGGUAACGCGUCUCCCUCCUAAGGAGAAGUCUGCGGGUUCGAGUCCCGUACCGAACG the value was 0.738. On to GUUCCGUUGGCGUAAUGGUAACGCGUCUCCCUCCUAAGGAGAAGAAUGCGGGUUCGAGUCCCGUAAGGAACG, for which the yeast fitness is 0.688. In the case of GUUCCGUUGGCGUAAUGGUAACGCGUCUCCCUCCUAAGGAGAAGAAUGCGGGUUCGAGUCCCGUAUGGAACG, the yeast fitness was 0.985.
